The target of experiment [1] is T1, Prostaglandin G/H synthase 1 (Mus musculus, UniProt P22437).
T1 sequence (P22437 whole entry): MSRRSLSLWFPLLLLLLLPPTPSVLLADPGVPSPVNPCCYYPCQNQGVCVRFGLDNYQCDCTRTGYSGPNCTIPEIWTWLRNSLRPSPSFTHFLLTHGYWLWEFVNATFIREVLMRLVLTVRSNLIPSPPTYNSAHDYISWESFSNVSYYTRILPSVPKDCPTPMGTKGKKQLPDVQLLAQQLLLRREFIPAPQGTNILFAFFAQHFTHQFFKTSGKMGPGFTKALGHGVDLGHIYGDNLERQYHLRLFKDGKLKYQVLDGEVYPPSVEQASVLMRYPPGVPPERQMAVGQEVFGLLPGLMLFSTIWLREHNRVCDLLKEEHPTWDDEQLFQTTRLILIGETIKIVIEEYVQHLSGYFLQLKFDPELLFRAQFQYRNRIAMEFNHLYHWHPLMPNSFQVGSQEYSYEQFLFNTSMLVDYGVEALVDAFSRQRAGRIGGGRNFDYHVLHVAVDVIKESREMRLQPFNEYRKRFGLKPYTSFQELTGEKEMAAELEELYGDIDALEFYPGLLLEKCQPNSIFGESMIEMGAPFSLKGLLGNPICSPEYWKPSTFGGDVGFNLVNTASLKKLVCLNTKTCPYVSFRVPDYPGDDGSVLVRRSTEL
Kind of experiment: Inhibition of COX1 in mouse RAW264.7 cells by enzyme immunoassay. In kind it is cell-based. The essentials: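 RAW 264.7 cells (5×10^5/well) grown overnight in DMEM with 10% FBS, then washed with PBS. Cells were not LPS-stimulated. Serum-free, phenol red-free DMEM; compound pretreatment 1 h at 37 °C, then 30 µM arachidonic acid for 30 min at 37 °C. PGE2 in the medium measured by EIA.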

For experiment [2], the system named is THP-1. As to the kind of experiment: Antiinflammatory activity in human THP1 cells assessed as inhibition of LPS-induced TNFalpha release at 1 uM by ELISA. It counts as functional. The essentials: (§1)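 THP-1 monocytes differentiated to macrophages over 72 h with conditioned medium from cells given 200 ng/mL PMA for 24 h, washed, and rested 24 h. Cells pretreated with compound (0.01–10 uM) for 1 h at 37 °C, then stimulated with 100 ng/mL LPS for 24 h. TNF-α release measured, mean ± SD of duplicates.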
A general note: ELISA stands for enzyme-linked immunosorbent assay.

The target in experiment [3] is T2, Prostaglandin G/H synthase 2 (Homo sapiens, UniProt P35354).
T2 sequence (P35354 whole entry): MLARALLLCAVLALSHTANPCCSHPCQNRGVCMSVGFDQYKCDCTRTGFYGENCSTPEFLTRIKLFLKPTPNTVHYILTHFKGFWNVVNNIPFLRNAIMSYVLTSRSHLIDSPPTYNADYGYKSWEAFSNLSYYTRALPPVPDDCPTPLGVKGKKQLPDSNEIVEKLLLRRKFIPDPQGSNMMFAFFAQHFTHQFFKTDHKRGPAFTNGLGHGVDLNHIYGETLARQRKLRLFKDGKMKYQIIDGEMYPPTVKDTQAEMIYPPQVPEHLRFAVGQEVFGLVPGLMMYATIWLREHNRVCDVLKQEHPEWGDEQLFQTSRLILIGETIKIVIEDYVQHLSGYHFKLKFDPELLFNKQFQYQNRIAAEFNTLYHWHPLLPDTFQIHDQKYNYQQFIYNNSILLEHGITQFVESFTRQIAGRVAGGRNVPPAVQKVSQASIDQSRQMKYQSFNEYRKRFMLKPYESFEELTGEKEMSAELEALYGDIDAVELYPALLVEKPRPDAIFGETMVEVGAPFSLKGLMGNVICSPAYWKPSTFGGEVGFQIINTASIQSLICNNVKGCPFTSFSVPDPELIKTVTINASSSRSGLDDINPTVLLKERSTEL
As to the kind of experiment: Inhibition of human recombinant COX2 expressed in insect Sf9 cells by enzyme immunoassay.

In experiment [4] the target is T3, Prostaglandin G/H synthase 1 (Homo sapiens, UniProt P23219). As to the kind of experiment: Inhibition of human recombinant COX1 in human platelets by enzyme immunoassay. The method in brief:
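Source was washed human platelets (5×10^7 cells/mL) in modified HEPES buffer, pH 7.4. Compounds were preincubated 15 min at 37 °C, then 100 µM arachidonic acid was added for 15 min at 37 °C. The reaction was stopped with 1 N HCl. COX-1 activity was read as PGE2 by EIA.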

For experiment [5], the target named is T4, Prostaglandin G/H synthase 2 (Mus musculus, UniProt Q05769).
T4 sequence (Q05769 whole entry): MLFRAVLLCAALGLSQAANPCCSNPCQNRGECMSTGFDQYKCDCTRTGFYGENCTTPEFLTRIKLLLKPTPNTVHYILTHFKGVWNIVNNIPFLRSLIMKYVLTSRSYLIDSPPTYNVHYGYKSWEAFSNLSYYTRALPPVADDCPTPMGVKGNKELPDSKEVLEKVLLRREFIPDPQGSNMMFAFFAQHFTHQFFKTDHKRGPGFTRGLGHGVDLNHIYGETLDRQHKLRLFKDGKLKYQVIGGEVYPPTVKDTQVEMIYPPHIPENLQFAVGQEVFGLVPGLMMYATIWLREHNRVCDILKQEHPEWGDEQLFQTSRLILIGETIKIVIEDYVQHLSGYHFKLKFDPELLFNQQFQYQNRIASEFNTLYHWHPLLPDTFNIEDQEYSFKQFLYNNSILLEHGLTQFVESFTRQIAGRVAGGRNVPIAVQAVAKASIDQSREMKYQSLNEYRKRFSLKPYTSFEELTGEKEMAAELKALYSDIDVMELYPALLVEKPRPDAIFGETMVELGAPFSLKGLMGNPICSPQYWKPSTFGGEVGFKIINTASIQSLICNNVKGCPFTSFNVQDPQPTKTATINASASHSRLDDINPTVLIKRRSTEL
As to the kind of experiment: Inhibition of COX2 in mouse RAW264.7 cells by enzyme immunoassay.

Experiment [6] addresses T5, Polyunsaturated fatty acid 5-lipoxygenase (Homo sapiens, UniProt P09917).
T5 sequence (P09917 whole entry): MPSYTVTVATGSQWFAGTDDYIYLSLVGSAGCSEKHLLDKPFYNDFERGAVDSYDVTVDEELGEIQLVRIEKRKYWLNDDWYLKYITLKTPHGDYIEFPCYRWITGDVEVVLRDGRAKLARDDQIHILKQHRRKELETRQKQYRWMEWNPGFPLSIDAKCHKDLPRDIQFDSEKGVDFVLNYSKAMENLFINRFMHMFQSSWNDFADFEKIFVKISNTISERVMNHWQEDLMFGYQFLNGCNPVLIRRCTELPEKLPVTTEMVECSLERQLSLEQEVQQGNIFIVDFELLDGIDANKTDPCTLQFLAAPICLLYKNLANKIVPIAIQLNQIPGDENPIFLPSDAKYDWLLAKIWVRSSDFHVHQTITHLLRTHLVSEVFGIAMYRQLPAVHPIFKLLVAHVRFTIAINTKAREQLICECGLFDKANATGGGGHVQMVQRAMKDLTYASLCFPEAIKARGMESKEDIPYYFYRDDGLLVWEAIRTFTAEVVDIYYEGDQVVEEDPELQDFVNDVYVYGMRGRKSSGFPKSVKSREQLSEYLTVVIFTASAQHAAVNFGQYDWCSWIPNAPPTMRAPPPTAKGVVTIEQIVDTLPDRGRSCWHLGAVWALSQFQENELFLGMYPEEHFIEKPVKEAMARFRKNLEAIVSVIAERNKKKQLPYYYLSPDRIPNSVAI
As to the kind of experiment: Inhibition of LOX5 in human PMBL by enzyme immunoassay. The essentials:
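Human peripheral blood mononuclear leukocytes (5×10^6 cells/mL) in HBSS pH 7.4, preincubated with compound 15 min at 37 °C. Stimulated with 30 µM A23187 for 15 min at 37 °C, stopped with 1 N HCl, neutralized with NaOH and centrifuged. Supernatant LTB4 measured by EIA.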

Experiment [7] relates to THP-1. Kind of experiment: Antiinflammatory activity in human THP1 cells assessed as inhibition of LPS-induced TNFalpha release at 10 uM by ELISA. It counts as functional. The essentials: as §1
Experiment [8] concerns THP-1. As to the kind of experiment: Antiinflammatory activity in human THP1 cells assessed as inhibition of LPS-induced TNFalpha release by ELISA. It counts as functional, cell-based. The method in brief:
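Differentiated THP-1 macrophages were used. They were made by 72 h culture in conditioned medium from THP-1 cells treated with 200 ng/mL PMA for 24 h, washed and rested 24 h. Cells were preincubated with compounds at 0.01, 0.1, 1 and 10 µM for 1 h at 37 °C, then stimulated with 100 ng/mL LPS for 24 h. Duplicate determinations, mean ± SD.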

Experiment [9] deals with Mitogen-activated protein kinase 14 (Homo sapiens) (UniProt Q16539). As to the kind of experiment: Inhibition of p38alpha MAPK at 10 uM.
Experiment [10] addresses T6, Prostaglandin G/H synthase 2 (Homo sapiens) (UniProt P35354).
T6 sequence (whole entry): T2 sequence (P35354 whole entry)
Particulars: THP-1, at 10 µM.

In experiment [11] the target is T6, Prostaglandin G/H synthase 2 (Homo sapiens). As to the kind of experiment: Inhibition of human recombinant COX2 expressed in insect Sf9 cells at 10 uM by enzyme immunoassay.
For experiment [12], the target named is T3, Prostaglandin G/H synthase 1. As to the kind of experiment: Inhibition of human recombinant COX1 in human platelets at 10 uM by enzyme immunoassay. The essentials: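 Washed human platelets (5×10^7 cells/mL) in modified HEPES buffer pH 7.4, preincubated with compound 15 min at 37 °C. Reaction started with 100 µM arachidonic acid, run 15 min at 37 °C, stopped with 1 N HCl. PGE2 quantified by EIA.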

Active and inactive are the calls of the source. The rule behind the calls is not given here.

What is called IC50 is the concentration that inhibits the measured activity by half. One may read the inhibition as the change of the read-out against control, counted positive when it falls.

T3 sequence (P23219 whole entry): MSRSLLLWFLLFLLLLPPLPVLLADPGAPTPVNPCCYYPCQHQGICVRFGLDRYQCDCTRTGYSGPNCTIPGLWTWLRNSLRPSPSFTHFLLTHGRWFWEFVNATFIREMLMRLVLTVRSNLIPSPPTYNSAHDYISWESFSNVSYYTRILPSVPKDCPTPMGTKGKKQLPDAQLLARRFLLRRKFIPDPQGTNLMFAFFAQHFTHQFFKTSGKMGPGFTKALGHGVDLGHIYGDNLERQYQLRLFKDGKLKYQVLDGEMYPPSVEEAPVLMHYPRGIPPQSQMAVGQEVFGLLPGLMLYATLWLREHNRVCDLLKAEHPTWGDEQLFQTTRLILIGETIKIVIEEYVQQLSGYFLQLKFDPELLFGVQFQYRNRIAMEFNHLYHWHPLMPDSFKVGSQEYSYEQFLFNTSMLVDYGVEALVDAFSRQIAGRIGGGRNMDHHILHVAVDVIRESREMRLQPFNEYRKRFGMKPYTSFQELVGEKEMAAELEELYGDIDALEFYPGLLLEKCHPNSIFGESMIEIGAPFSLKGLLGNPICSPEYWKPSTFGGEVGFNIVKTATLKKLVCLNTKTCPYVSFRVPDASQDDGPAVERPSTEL
Mitogen-activated protein kinase 14 (Homo sapiens), sequence (Q16539 whole entry): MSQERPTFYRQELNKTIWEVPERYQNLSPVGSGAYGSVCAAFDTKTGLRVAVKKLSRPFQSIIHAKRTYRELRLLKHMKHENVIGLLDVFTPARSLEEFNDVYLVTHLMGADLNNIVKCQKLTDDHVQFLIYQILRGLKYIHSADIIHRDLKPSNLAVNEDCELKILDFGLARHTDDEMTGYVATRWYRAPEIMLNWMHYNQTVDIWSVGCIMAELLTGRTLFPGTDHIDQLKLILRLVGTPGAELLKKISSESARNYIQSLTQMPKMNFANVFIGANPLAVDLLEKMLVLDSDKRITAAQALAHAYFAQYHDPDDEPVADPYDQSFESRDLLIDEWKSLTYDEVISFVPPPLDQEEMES

In experiment [1], `CS(=O)(=O)Nc1ccc([N+](=O)[O-])cc1OC1CCCCC1` [NS-398] returned a half-maximal inhibitory concentration (IC50) of 63700 nM.
For `C[C@@H]1C[C@H]2[C@@H]3CCC4=CC(=O)C=C[C@]4(C)[C@@]3(F)[C@@H](O)C[C@]2(C)[C@@]1(O)C(=O)CO` [DEXAMETHASONE], the inhibition at 1 µM in the experiment on THP-1 [2] is 89%.
For `O=[N+]([O-])c1ccc2c(c1)S(=O)(=O)N=S2c1ccc(Br)cc1` (stereo unspecified), the IC50 in [3] came out at 1700 nM; in [4], 6700 nM; in experiment [1], 2100 nM; in [5] it was 4400 nM; in experiment [6] it was 1220 nM; in the experiment with THP-1 [8] it was 440 nM. The inhibition at 10 µM with THP-1 [7] is 92%. The inhibition result in [9] is “inactive”. In experiment [10], this molecule had an inhibition of 77%.
With `O=[N+]([O-])c1ccc2c(c1)S(c1ccc(Br)cc1)=NS2(=O)=O` (stereo unspecified), the inhibition in experiment [11] turned out to be 23%; in experiment [12], 39%. Besides, the values for the IC50 in experiment [1], in [5] and in [6] were 1500 nM, 18100 nM and 470 nM, respectively. For the same molecule, in the experiment with THP-1 [7], the outcome was inactive.
On to `NS(=O)(=O)c1ccc2c(c1)S(c1ccc(Br)cc1)=NS2(=O)=O` (stereo unspecified), for which the inhibition in [11] was 27%; in [12], 17%.
Consider `Cc1ccc(-c2cc(C(F)(F)F)nn2-c2ccc(S(N)(=O)=O)cc2)cc1`, for which, in the experiment on THP-1 [7], the outcome was inactive.
On to `COc1ccc2c(c1)c(CC(=O)NCCc1ccccc1)c(C)n2C(=O)c1ccc(Cl)cc1`, for which, in experiment [1], half-maximal inhibition (IC50) was put at 56700 nM.

These data come from ChEMBL document CHEMBL1159122 (Bioorg Med Chem, 2010).
